Experimental data as given in ChEMBL document CHEMBL2331234, “Novel analgesic/anti-inflammatory agents: 1,5-diarylpyrrole nitrooxyalkyl ethers and related compounds as cyclooxygenase-2 inhibiting nitric oxide donors” (J Med Chem, 2013).

Experiments:
[1] = tested on: Rattus norvegicus; assay: Antiinflammatory activity in Sprague-Dawley/Wistar rat assessed as decrease in carrageenan-induced hyperalgesia at 20 mg/kg, po administered 4 hrs after carrageenan-challenge measured after 30 mins (reference value: 34.8 +/- 3.0 g); assay type: functional
[2] = tested on: Rattus norvegicus; assay: Antiinflammatory activity in Sprague-Dawley/Wistar rat assessed as decrease in carrageenan-induced hyperalgesia at 10 mg/kg, po administered 4 hrs after carrageenan-challenge measured after 120 mins (reference value: 31.4 +/- 3.7 g); assay type: functional
[3] = target: T1, Prostaglandin G/H synthase 1 (Mus musculus, UniProt P22437); assay: Inhibition of arachidonic acid-induced COX1 activity in mouse J774 cells assessed as decrease in PGE2 levels incubated for 15 mins prior to arachidonic acid-challenge measured after 30 mins by RIA; assay type: cell-based
T1 sequence (P22437 whole entry): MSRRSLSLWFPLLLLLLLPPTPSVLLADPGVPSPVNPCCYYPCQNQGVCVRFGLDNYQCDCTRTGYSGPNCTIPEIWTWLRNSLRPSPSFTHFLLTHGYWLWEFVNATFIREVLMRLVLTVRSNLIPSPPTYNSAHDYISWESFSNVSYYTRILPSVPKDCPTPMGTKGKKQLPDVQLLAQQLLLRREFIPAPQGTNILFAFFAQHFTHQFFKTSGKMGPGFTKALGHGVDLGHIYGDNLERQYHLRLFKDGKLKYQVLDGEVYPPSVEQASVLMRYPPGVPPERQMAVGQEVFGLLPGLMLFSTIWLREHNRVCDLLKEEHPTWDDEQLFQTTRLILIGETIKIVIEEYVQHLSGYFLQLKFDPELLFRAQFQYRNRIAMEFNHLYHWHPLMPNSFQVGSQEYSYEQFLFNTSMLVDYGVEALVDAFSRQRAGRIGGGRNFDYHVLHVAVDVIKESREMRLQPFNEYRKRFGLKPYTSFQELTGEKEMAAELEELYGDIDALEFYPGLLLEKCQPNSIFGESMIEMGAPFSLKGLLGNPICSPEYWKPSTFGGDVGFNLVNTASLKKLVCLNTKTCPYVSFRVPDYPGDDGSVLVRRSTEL
In short: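 Cells were in DMEM with 10% FBS and adhered for 2 h at 37 °C. They were pretreated with compound (10 µM; 0.1-1 µM where inhibition exceeded 50%) for 15 min, then given 15 µM arachidonic acid for 30 min at 37 °C. Supernatant PGE2 was measured by RIA. Triplicate wells were used and the mean of three experiments reported. IC50 came from a variable-slope sigmoidal fit.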

[4] = (§1) Inhibition of interleukin 1 beta-induced glycosaminoglycan release in bovine articular cartilage of metacarpophalangeal joints of feet treated 48 hrs after interleukin 1beta-challenge by DMB colorimetric assay; assay type: functional, Bos taurus
In short: (§2)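 Bovine metacarpophalangeal cartilage slices (about 100 mg per well) were cultured in serum-free DMEM at 37 °C, 5% CO2, with medium changed on days 1 and 2. On day 3 the slices were challenged with IL-1β 30 ng/mL plus compound for 48 h. GAG release was measured by the DMB (Farndale) assay and expressed as % of IL-1β alone, n = 3. EC50 is given with 95% CI.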

[5] = species: Bos taurus; assay: as §1; assay type: functional; in short: as §2
[6] = tested on: Mus musculus; assay: Antinociceptive activity in po dosed Swiss albino mouse assessed as reduction in number of acetic acid-induced writhing counted 5 mins after acetic acid challenge counted for 10 mins; assay type: functional; settings: read-out: MED
In short: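 Male Swiss albino mice (23-25 g) dosed orally, then given 0.6% acetic acid (10 mL/kg) ip. Stretching movements counted for 10 min, starting 5 min after the acetic acid. Control group received CMC. At least 7 mice/group; mean ± SEM, ANOVA with Fisher's PLSD.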

[7] = tested on: Rattus norvegicus; assay: Antiinflammatory activity in Sprague-Dawley/Wistar rat assessed as decrease in carrageenan-induced hyperalgesia at 20 mg/kg, po administered 4 hrs after carrageenan-challenge measured after 60 mins (reference value: 33.9 +/- 3.7 g); assay type: functional

Cc1c(CCOCCO[N+](=O)[O-])cc(-c2ccc(S(C)(=O)=O)cc2)n1-c1ccc(F)cc1
Activity [1]: 56.8 g | Activity [2]: 48.3 g | IC50 [3]: > 10 µM | IC50 [4]: 1.5 µM | inhibition [5]: Dose-dependent effect | minimal effective dose [6]: 10 mg/kg | Activity [7]: 49.2 g
